Tests used:
[1] = molecular target: T1, Calpain-1 catalytic subunit (Homo sapiens, UniProt P07384); test: Inhibition of the cysteine protease human Calpain 1
T1 sequence (P07384 whole entry): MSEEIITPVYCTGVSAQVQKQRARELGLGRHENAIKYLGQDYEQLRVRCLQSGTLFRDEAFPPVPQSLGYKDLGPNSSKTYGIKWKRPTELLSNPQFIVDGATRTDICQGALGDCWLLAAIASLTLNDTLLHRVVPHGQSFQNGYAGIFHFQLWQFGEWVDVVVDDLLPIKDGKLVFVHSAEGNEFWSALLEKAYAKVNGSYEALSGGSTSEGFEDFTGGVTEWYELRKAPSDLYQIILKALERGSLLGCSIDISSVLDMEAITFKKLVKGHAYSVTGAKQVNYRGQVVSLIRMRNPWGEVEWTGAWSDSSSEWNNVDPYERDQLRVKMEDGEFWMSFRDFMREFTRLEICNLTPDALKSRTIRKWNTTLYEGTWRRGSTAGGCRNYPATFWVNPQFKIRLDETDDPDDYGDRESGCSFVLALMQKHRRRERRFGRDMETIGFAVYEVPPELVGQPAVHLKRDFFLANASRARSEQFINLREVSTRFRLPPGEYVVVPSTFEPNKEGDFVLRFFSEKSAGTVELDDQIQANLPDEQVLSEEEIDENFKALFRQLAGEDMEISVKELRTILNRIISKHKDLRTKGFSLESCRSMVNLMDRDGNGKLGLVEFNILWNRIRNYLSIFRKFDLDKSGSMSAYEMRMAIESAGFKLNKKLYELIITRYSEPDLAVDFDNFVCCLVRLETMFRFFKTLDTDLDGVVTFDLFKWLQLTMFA
How it was run: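 Calpain assay in 25 mM Tris, pH 8.0, with 10 mM CaCl₂ and 5% DMSO. […] hydrolysis was read as initial velocity (t = 30-60 s) after a 30 s delay, at room temperature. Five or more inhibitor concentrations (not above 2 × K_obs) were used at two fixed substrate levels. Ki came from Dixon plots (1/v vs I) averaged over triplicates.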

[2] = molecular target: Cathepsin B (Bos taurus, UniProt P07688); test: Inhibition of bovine cathepsin B
How it was run: (§1)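 Bovine or human cathepsin B, assayed in 20 mM sodium acetate, pH 5.2, with 0.5 mM dithiothreitol and 2% DMSO. The two enzyme sources were used interchangeably. Ki was taken from Dixon plots, with triplicate assays plotted as 1/v versus inhibitor concentration.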

[3] = molecular target: Cathepsin B (Homo sapiens, UniProt P07858); test: Inhibition of human cathepsin B; how it was run: as §1

| SMILES | Ki [1] | Ki [2] | Ki [3] |
| --- | --- | --- | --- |
| CCC(NC(=O)C(CC(C)C)NC(=O)OCc1ccccc1)C(=O)C(=O)NCC(O)c1cccc2ccccc12 (stereo not given) | 120 nM | 63 nM | – |
| CC(C)CC(NC(=O)OCc1ccccc1)C(=O)NC(Cc1ccccc1)C(=O)C(=O)NCCNC(=O)CCCC[C@@H]1SC[C@@H]2NC(=O)N[C@@H]21 (stereo not given in full) | 220 nM | 230 nM | – |
| CC(C)CC(NC(=O)C(c1ccccc1)c1ccccc1)C(=O)NC(Cc1ccccc1)C(=O)C(=O)NCC(O)c1ccccc1 (stereo not given) | 10000 nM | 240 nM | – |
| CCC(NC(=O)C(CC(C)C)NC(=O)OCc1ccccc1)C(=O)C(=O)NCCCN1CCCc2ccccc21 (stereo not given) | 370 nM | 94 nM | – |
| CCNC(=O)C(=O)C(CC)NC(=O)C(CC(C)C)NC(=O)N1CCOCC1 (stereo not given) | 7900 nM | 4300 nM | – |
| CCNC(=O)C(=O)C(CC)NC(=O)C(CC(C)C)NC(=O)C(c1ccccc1)c1ccccc1 (stereo not given) | 5000 nM | 550 nM | – |
| CCC(NC(=O)C(CC(C)C)NC(=O)OCc1ccccc1)C(=O)C(=O)NCC(O)c1ccc2ccccc2c1 (stereo not given) | 350 nM | 63 nM | – |
| CC(C)CC(NC(=O)OCc1ccccc1)C(=O)NC(Cc1ccccc1)C(=O)C(=O)NCCCN1CCCc2ccccc21 (stereo not given) | 380 nM | 140 nM | – |
| CCCC(NC(=O)C(CC(C)C)NC(=O)OCc1ccccc1)C(=O)C(=O)NCc1ccccn1 (stereo not given) | 19 nM | – | 750 nM |
| CC(C)CC(NC(=O)OCc1ccccc1)C(=O)NC(Cc1ccccc1)C(=O)C(=O)NCc1ccc2ccccc2n1 (stereo not given) | 110 nM | – | 340 nM |
| CCC(NC(=O)C(CC(C)C)NC(=O)OCc1ccccc1)C(=O)C(=O)NCc1nccc2ccccc12 (stereo not given) | 250 nM | – | 300 nM |
| CC(C)CC(NC(=O)C(c1ccccc1)c1ccccc1)C(=O)NC(Cc1ccccc1)C(=O)C(=O)NCCCN1CCOCC1 (stereo not given) | 760 nM | – | 3800 nM |
| CCC(NC(=O)C(CC(C)C)NC(=O)OCc1ccccc1)C(=O)C(=O)NC (stereo not given) | 280 nM | 330 nM | – |
| CC(C)CC(NC(=O)OCc1ccccc1)C(=O)NC(Cc1ccccc1)C(=O)C(=O)NCC(O)c1ccc(N(C)C)cc1 (stereo not given) | 620 nM | 310 nM | – |
| CCC(NC(=O)C(CC(C)C)NC(=O)OCc1ccccc1)C(=O)C(=O)NCC(O)c1cccc(Oc2ccc(Cl)c(Cl)c2)c1 (stereo not given) | 270 nM | 100 nM | – |
| CCC(NC(=O)C(CC(C)C)NC(=O)OCc1ccccc1)C(=O)C(=O)NCC(O)c1ccc(N(C)C)cc1 (stereo not given) | 330 nM | 72 nM | – |
| CCC(NC(=O)C(CC(C)C)NC(=O)OCc1ccccc1)C(=O)C(=O)NCC(O)c1ccc(OC)cc1 (stereo not given) | 240 nM | 120 nM | – |
| CCC(NC(=O)C(CC(C)C)NC(=O)OCc1ccccc1)C(=O)C(=O)NCC(O)c1c(F)c(F)c(F)c(F)c1F (stereo not given) | 50 nM | 150 nM | – |
| CCC(NC(=O)C(CC(C)C)NC(=O)OCc1ccccc1)C(=O)C(=O)NCC(O)c1ccc(Oc2ccccc2)cc1 (stereo not given) | 100 nM | 210 nM | – |
| CC(C)CC(NC(=O)OCc1ccccc1)C(=O)NC(Cc1ccccc1)C(=O)C(=O)NCCCN1CCc2ccccc2C1 (stereo not given) | 220 nM | – | 4500 nM |
| CC(C)CC(NC(=O)OCc1ccccc1)C(=O)NC(Cc1ccccc1)C(=O)C(=O)NCC(O)c1cccc(Oc2ccccc2)c1 (stereo not given) | 600 nM | 640 nM | – |
| CCNC(=O)C(=O)C(CC)NC(=O)C(CC(C)C)NC(=O)c1ccco1 (stereo not given) | 850 nM | 1200 nM | – |
| CCC(NC(=O)C(CC(C)C)NC(=O)OCc1ccccc1)C(=O)C(=O)NCCCN1CCc2ccccc2C1 (stereo not given) | 310 nM | – | 8000 nM |
| CC(C)CC(NC(=O)OCc1ccccc1)C(=O)NC(Cc1ccccc1)C(=O)C(=O)NCC(O)c1ccc(OCc2ccccc2)c(OCc2ccccc2)c1 (stereo not given) | 480 nM | 20000 nM | – |
| CCC(NC(=O)C(CC(C)C)NC(=O)OCc1ccccc1)C(=O)C(=O)NCC(O)c1cccc(Oc2ccccc2)c1 (stereo not given) | 900 nM | 120 nM | – |

| SMILES | Ki [1] | Ki [2] | Ki [3] |
| --- | --- | --- | --- |
| CCC(NC(=O)C(CC(C)C)NC(=O)OCc1ccccc1)C(=O)C(=O)NCC(O)c1cc(OC)c(OC)c(OC)c1 (stereo not given) | 380 nM | 220 nM | – |
| CCC(NC(=O)C(CC(C)C)NC(=O)C(c1ccccc1)c1ccccc1)C(=O)C(=O)NCCCN1CCOCC1 (stereo not given) | 800 nM | – | 2300 nM |
| CC(C)CC(NC(=O)OCc1ccccc1)C(=O)NC(Cc1ccccc1)C(=O)C(=O)NCC(O)c1ccc(Oc2ccccc2)cc1 (stereo not given) | 200 nM | 2100 nM | – |
| CCNC(=O)C(=O)C(CC)NC(=O)C(CC(C)C)NC(=O)c1ccc2ccccc2n1 (stereo not given) | – | 96 nM | – |
| CC(C)CC(NC(=O)OCc1ccccc1)C(=O)NC(Cc1ccccc1)C(=O)C(=O)NCC(O)c1cccc(Oc2ccc(Cl)c(Cl)c2)c1 (stereo not given) | 590 nM | 640 nM | – |
| CCC(NC(=O)C(CC(C)C)NC(=O)OCc1ccccc1)C(=O)C(=O)NCC(O)c1ccc(OCc2ccccc2)c(OCc2ccccc2)c1 (stereo not given) | 230 nM | 320 nM | – |
| CC(C)CC(NC(=O)OCc1ccccc1)C(=O)NC(Cc1ccccc1)C(=O)C(=O)NCC(O)c1cccc(C(F)(F)F)c1 (stereo not given) | 460 nM | 140 nM | – |
| CCC(NC(=O)C(CC(C)C)NC(=O)OCc1ccccc1)C(=O)C(=O)NCC(O)c1ccc(OCc2ccccc2)cc1 (stereo not given) | 80 nM | 110 nM | – |
| CNC(=O)C(=O)C(Cc1ccccc1)NC(=O)C(CC(C)C)NC(=O)OCc1ccccc1 (stereo not given) | 350 nM | 570 nM | – |
| CCC(NC(=O)C(CC(C)C)NC(=O)OCc1ccccc1)C(=O)C(=O)NCC(OC)OC (stereo not given) | – | 190 nM | – |
| CCNC(=O)C(=O)C(CC)NC(=O)C(CC(C)C)NC(=O)c1nccc2ccccc12 (stereo not given) | 350 nM | 220 nM | – |
| CCC(NC(=O)C(CC(C)C)NC(=O)OCc1ccccc1)C(=O)C(=O)NCc1nc2c(c(=O)n(C)c(=O)n2C)n1C (stereo not given) | 32000 nM | 1700 nM | – |
| CCOC(CNC(=O)C(=O)C(CC)NC(=O)C(CC(C)C)NC(=O)OCc1ccccc1)OCC (stereo not given) | – | 110 nM | – |
| CCNC(=O)C(=O)C(CC)NC(=O)C(CC(C)C)NC(=O)c1cccnc1 (stereo not given) | 1300 nM | 880 nM | – |
| CCC(NC(=O)C(CC(C)C)NC(=O)OCc1ccccc1)C(=O)C(=O)NCc1ccc2ccccc2n1 (stereo not given) | 130 nM | 450 nM | – |
| CCC(NC(=O)C(CC(C)C)NC(=O)OCc1ccccc1)C(=O)C(=O)NCC(O)c1cccc(C(F)(F)F)c1 (stereo not given) | 350 nM | 110 nM | – |
| CCCC(NC(=O)C(CC(C)C)NC(=O)OCc1ccccc1)C(=O)C(=O)NCC(O)c1ccccc1 (stereo not given) | 7800 nM | 3400 nM | – |
| CCC(NC(=O)C(CC(C)C)NC(=O)OCc1ccccc1)C(=O)C(=O)NCCc1cccn1C (stereo not given) | – | – | 1200 nM |
| CC(C)CC(NC(=O)OCc1ccccc1)C(=O)NC(Cc1ccccc1)C(=O)C(=O)NCC(O)c1ccc(OCc2ccccc2)cc1 (stereo not given) | – | 380 nM | – |
| CC(C)CC(NC(=O)OCc1ccccc1)C(=O)NC(Cc1ccccc1)C(=O)C(=O)NCC(O)c1cccc(Oc2cccc(C(F)(F)F)c2)c1 (stereo not given) | 180 nM | 120 nM | – |
| CCC(NC(=O)C(CC(C)C)NC(=O)OCc1ccccc1)C(=O)C(=O)NCCNC(=O)CCCC[C@@H]1SC[C@@H]2NC(=O)N[C@@H]21 (stereo not given in full) | 650 nM | 660 nM | – |
| CCNC(=O)C(=O)C(CC)NC(=O)C(CC(C)C)NC(=O)c1cnccn1 (stereo not given) | 1400 nM | 350 nM | – |
| CC(C)CC(NC(=O)OCc1ccccc1)C(=O)NC(Cc1ccccc1)C(=O)C(=O)NCC(O)c1c(F)c(F)c(F)c(F)c1F (stereo not given) | 700 nM | 210 nM | – |
| CCNC(=O)C(=O)C(CC)NC(=O)C(CC(C)C)NC(=O)CCc1ccccc1 (stereo not given) | 1900 nM | 220 nM | – |
| CCC(NC(=O)C(CC(C)C)NC(=O)OCc1ccccc1)C(=O)C(=O)NCC(O)c1cccc(Oc2cccc(C(F)(F)F)c2)c1 (stereo not given) | 70 nM | 300 nM | – |

Reference: ChEMBL document CHEMBL1129436, “Novel peptidyl alpha-keto amide inhibitors of calpains and other cysteine proteases” (J Med Chem, 1996)
